High-throughput results deposited in PubChem by The Scripps Research Institute Molecular Screening Center.
RBBP9 inhibitor – inhibitors of human serine hydrolase RBBP9; inhibition, % at 7.94 µM; recombinant RBBP9, FP-Rh probe fluorescence polarization; 220,000 compounds, 0.2% hits; O75884; AID 1515;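 active = inhibition above the campaign mean of all tested compounds plus 3 SD, cut at about 14% in these data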;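 also: plate controls were DMSO wells with RBBP9 for no effect and wells lacking RBBP9 protein for full effect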
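Assay system: recombinant human RBBP9; Reagent: Serine-hydrolase probe FP-Rh, 375 nM pre-mixing; Doses: 7.94 µM single dose, 0.794% DMSO; Incubation: 30 min then 45 min, 25 °C; Detection: fluorescence polarization (mP), excitation 525 nm, emission 598 nm; Evaluation: percent inhibition from mP, scaled between DMSO and no-protein wells.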
PRMT1 FP inh – inhibitors of human PRMT1; 370,000 compounds, 1.3% hits; recombinant PRMT1, activity-based probe fluorescence polarization; Q99873; inhibition, % at 2.79 µM;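 active = inhibition above about 21% made by adding two undisclosed values, limit read from the data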
Target sequence (Q99873 whole entry, looked up): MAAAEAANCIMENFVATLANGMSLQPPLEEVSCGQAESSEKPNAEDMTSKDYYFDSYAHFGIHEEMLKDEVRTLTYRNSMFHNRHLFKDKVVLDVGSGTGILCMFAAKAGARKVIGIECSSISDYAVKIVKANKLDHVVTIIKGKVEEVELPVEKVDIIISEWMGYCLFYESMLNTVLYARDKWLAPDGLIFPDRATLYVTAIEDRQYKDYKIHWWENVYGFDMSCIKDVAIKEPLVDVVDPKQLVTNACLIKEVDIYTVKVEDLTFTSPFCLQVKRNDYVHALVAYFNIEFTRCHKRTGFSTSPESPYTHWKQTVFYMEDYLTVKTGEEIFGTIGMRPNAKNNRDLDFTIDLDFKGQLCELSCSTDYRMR
PME-1 primary – blocks human protein phosphatase methylesterase 1 | inhibition, % at 5.9 µM | 320,000 compounds, 0.53% hits | recombinant PME-1, FP-Rh probe fluorescence polarization | Q9Y570;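 active = inhibition above the campaign mean of all compounds plus 3 SD, cut at about 26% in these data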;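 also: competitive labeling of PME-1 active site by serine hydrolase directed probe; 0% = PME-1 with DMSO and 100% = wells lacking PME-1 enzyme; inhibitors block probe labeling so polarization falls and inhibition rises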
GSTO1 inh – GSTO1 inhibition, counter-screen for RBBP9 inhibitors | 300,000 compounds, 1.1% hits | inhibition, % at 5.96 µM | recombinant GSTO1, activity-based probe fluorescence polarization;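 active = inhibition above the campaign mean inhibition plus 3 SD, cut at about 35% in these data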;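 also: 0% = GSTO1-1 with DMSO and 100% = wells lacking GSTO1-1 enzyme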
Target sequence (P78417 whole entry, looked up): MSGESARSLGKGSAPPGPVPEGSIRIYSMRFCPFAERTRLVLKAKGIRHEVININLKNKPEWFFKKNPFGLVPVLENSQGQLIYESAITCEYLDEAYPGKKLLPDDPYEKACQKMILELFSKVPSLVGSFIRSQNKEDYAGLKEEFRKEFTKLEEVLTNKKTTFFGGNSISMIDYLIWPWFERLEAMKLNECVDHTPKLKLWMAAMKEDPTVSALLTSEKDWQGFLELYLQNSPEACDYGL
Fam108B inh – blocks mouse Fam108B hydrolase in RBBP9 counter-screen. AID 1947. recombinant Fam108B, FP-Rh probe fluorescence polarization. inhibition, % at 9.51 µM. 300,000 compounds, 0.33% hits;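 active = inhibition above the screen mean inhibition plus 3 SD, computed separately per campaign, cut at about 18% in these data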;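 also: inhibitors lower polarization as less probe binds the enzyme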
PAD4 inh – inhibitors of human PAD4 | Q9UM07 | recombinant PAD4, RCA probe fluorescence polarization | inhibition, % at 6.36 µM | 330,000 compounds, 0.41% hits;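 active = percent inhibition above a cutoff equal to the mean of all tested compounds plus 3 SD, cut at about 15% in these data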;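 also: 0% = PAD4 with RCA probe and DMSO and 100% = probe without PAD4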
PRMT1 inh conf – confirmation of human PRMT1 inhibitors | recombinant His-PRMT1, activity-based probe fluorescence polarization | 3,300 compounds, 42% hits | shares compounds with PRMT1 FP inh | inhibition, % at 2.79 µM;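 active = mean inhibition across replicates above the hit cutoff derived for the earlier primary screen, cut at about 22% in these data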
The depositor's hits bear a star; nt = no result given. Only some compounds are listed: those with a hit (about 2.3% of all), similar ones and a draw of the others.

SMILES | RBBP9 inhibitor | PRMT1 FP inh | PME-1 primary | GSTO1 inh | Fam108B inh | PAD4 inh | PRMT1 inh conf
Cc1[nH]n(-c2ccccc2)c(=O)c1/C=N/NC(=O)c1cccc([N+](=O)[O-])c1 | -2 | -1 | 4 | 2 | 1 | 1 | nt
Oc1ccc(/C=C/c2cc(O)cc(O)c2)cc1 | 13 | 2 | -1 | 32 | 5 | 1 | nt
COc1cc(NC(=O)C2(C)CCCN2C)cc(OC)c1OC (stereo not drawn) | nt | -3 | nt | nt | nt | nt | nt
COc1ccccc1CCNS(=O)(=O)c1c(C)n(C)c(=O)n(C)c1=O | 1 | 2 | 5 | 6 | 2 | 1 | nt
CC(=O)Nc1ccc(-c2cn3ccsc3n2)cc1 | -9 | 2 | -6 | -1 | -6 | 8 | nt
Fc1ccc(-c2n[nH]c(=S)n2/N=C/c2c[nH]c3ccccc23)cc1 | -6 | 31* | 13 | 8 | 3 | -1 | 22*
CN1CCN(C(=O)CCN2C(=O)/C(=C\c3ccccc3F)SC2=S)CC1 | nt | 28* | -3 | 3 | -3 | -34 | 6
CC(C)Oc1cccc(-c2n[nH]c(=S)n2N=Cc2ccc(O)cc2O)c1 | nt | 37* | nt | nt | nt | nt | 18
O=C(c1cc(=O)[nH]c2ccccc12)N1CCN(c2cccc(C(F)(F)F)c2)CC1 | -4 | -6 | 2 | -5 | -7 | -7 | nt
CCn1c2ccccc2c2cc(NC(=O)c3ccc(Br)o3)ccc21 | 5 | 31* | 11 | 20 | -1 | -11 | 45*
CC(C(=O)OCC(=O)c1ccc([N+](=O)[O-])cc1)N1C(=O)C2C3C=CC(C3)C2C1=O (stereo not drawn) | nt | 28* | 2 | 13 | 1 | -1 | 4
COc1ccc(C(=O)/C=C/C(=O)N(CC(=O)NC2CCCCC2)Cc2ccccc2)c(O)c1 | -4 | 5 | nt | nt | nt | nt | nt
CCC1(O)CC(C(=O)OC)=NN1C(=O)c1ccccc1 (stereo not drawn) | 1 | 1 | -4 | 8 | -7 | -6 | nt
CC(CCc1ccccc1)NC(=S)NC(=O)c1ccco1 (stereo not drawn) | -4 | -1 | 0 | 0 | 2 | 0 | nt
CC(C)(C)c1csc(NC(=O)Cn2cnc3ccccc3c2=O)n1 | -5 | 29* | 11 | -5 | 1 | -3 | 0
O=C(O)CN1C(=O)C2C3CC(C2C1=O)C1C(c2ccc(F)cc2)c2sc(=O)[nH]c2SC31 (stereo not drawn) | -4 | 37* | -3 | 4 | -2 | 9 | 22*
CCc1nc2cc3sc(CC)nc3cc2s1 | 12 | 11 | 0 | -3 | -2 | 6 | nt
CCOc1ccc(CN2CCNC(=O)C2CC(=O)NCCc2cnccn2)cc1 (stereo not drawn) | nt | 10 | 0 | 3 | -3 | 2 | nt
O=C(CSc1ccc(-c2ccco2)nn1)c1ccccc1 | -3 | 28* | 0 | 5 | 4 | 2 | 10
O=C(O)c1ccc(Nc2ccc([N+](=O)[O-])c3nonc23)cc1 | nt | 9 | nt | nt | nt | nt | nt
Cc1cccc(NC(=O)C2C3C=CC(O3)C2C(=O)O)c1C (stereo not drawn) | nt | 33* | -2 | 7 | 2 | -3 | 0
CN(c1ncc(C(F)(F)F)cc1Cl)N1C(=O)c2cccc(N)c2C1=O | -6 | 9 | -1 | -2 | 1 | 0 | nt
Cc1cc(C)c(N2C(=O)CC(Sc3ccccc3N)C2=O)c(C)c1 (stereo not drawn) | nt | 34* | nt | nt | nt | nt | 19
O=C(CCCc1nc2ccccc2s1)Nc1nccs1 | -12 | 41* | 1 | 7 | 0 | 3 | 14
COc1ccc(-n2c(=O)c3c4c(sc3n(CC(=O)NCC3CCCO3)c2=O)CCCC4)c(OC)c1 (stereo not drawn) | -5 | 3 | -4 | -12 | -3 | -3 | nt
SMILES | RBBP9 inhibitor | PRMT1 FP inh | PME-1 primary | GSTO1 inh | Fam108B inh | PAD4 inh | PRMT1 inh conf
CCOC(=O)C1=C(C)N=c2s/c(=C\c3ccc(OCC(=O)O)cc3)c(=O)n2C1c1ccccc1 (stereo not drawn) | nt | 34* | -1 | -6 | -2 | 13 | 9
COc1ccc(-n2c(COc3ccc(Cl)cc3Cl)n[nH]c2=S)cc1 | nt | 27* | nt | nt | nt | nt | 9
Cc1cccc2cc3c(N)c(C(=O)N4CCc5ccccc54)sc3nc12 | -13 | 31* | 8 | 11 | 2 | 2 | 4
O=C(CSc1nc2nc(-c3cccs3)cc(C(F)(F)F)c2c(=O)[nH]1)C(F)(F)F | nt | 58* | 0 | 8 | -2 | 0 | 84*
O=C(Cn1sc2ccccc2c1=O)Nc1ccc(F)cc1 | nt | 91* | nt | nt | nt | nt | 91*
NCCc1nnc(SCC(=O)Nc2cccc(Cl)c2)o1 | nt | 25* | 6 | 3 | 0 | -3 | 14
Oc1ccc2ccccc2c1CN1CCOCC1 | -1 | 21 | 0 | -7 | -4 | 2 | nt
S=C(NCc1ccccc1)NNc1nc2ccccc2[nH]1 | 3 | 39* | -4 | 1 | 0 | 4 | 67*
Cc1cccc(CSc2ncc(CO)n2C)c1 | -7 | 2 | 3 | -1 | -2 | -8 | nt
CC(=O)Nc1c(O)nc(SCC(=O)Nc2cccc(C)c2)[nH]c1=O | 5 | 54* | -2 | -2 | 0 | 0 | 3
CC(C)n1ncc2c(C(=O)Nc3ccccc3SCC(N)=O)cc(C3CC3)nc21 | nt | 80* | nt | nt | nt | nt | -3
O=C(O)c1cc(-c2ccc(/C=C3\NC(=O)N(c4ccc(Cl)cc4)C3=O)o2)ccc1Cl | -9 | 27* | -11 | -1 | 11 | 1 | 22*
O=C1C(=C2CCCCC2)SC(=S)N1Cc1ccco1 | 5 | 44* | -9 | 4 | 0 | -3 | 39*
COc1ccc(-c2csc(C(O)c3ccccc3)n2)cc1 (stereo not drawn) | nt | -2 | nt | nt | nt | nt | nt
COc1ccc(CCNC(=O)CC2SC(=NCCc3ccccc3)NC2=O)cc1 (stereo not drawn) | -7 | 26* | 2 | 1 | 1 | -2 | 7
COC(=O)Nc1ccccc1C(=O)N1CCC(O)(c2ccc(Cl)cc2)CC1 | -7 | 4 | 17 | 0 | 1 | -1 | nt
COC(=O)c1ccc(CNC(=O)Cn2cnc3c(NCc4ccccc4)ncnc32)cc1 | nt | 3 | nt | nt | nt | -1 | nt
O=Cc1s/c(=N\S(=O)(=O)c2ccccc2)n(CCCCl)c1Cl | -7 | 43* | nt | nt | nt | nt | 37*
Nc1n[nH]c(C2CC2)c1N=Nc1ccc(Cl)cc1 | 6 | -4 | 0 | 2 | 3 | 3 | nt
O=C(CSCc1ccco1)Nc1cc(C(F)(F)F)ccc1N1CCOCC1 | -2 | 66* | 1 | 3 | -2 | -5 | 40*
